Bioassay records deposited in PubChem by Broad Institute.
The list is not random: actives were taken first. Their share in the collection is about 2.2%.
FGF22 binding = binders of recombinant human FGF22 by thermal shift; activity (Tm shift, normalised), % at 9.99 µM; SYPRO orange fluorescence; percent of sucrose octasulfate shift, DMSO zero; AID 651658; Q9HCT0; hit rate 1.5% among 340,000;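 active means mean Tm shift, scaled 0 neutral to 100 positive control, at about 1.3% or above, every replicate too, limit read from the data; inconclusive means no clear call, values can overlap the other calls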
Target sequence (Q9HCT0 whole entry, looked up): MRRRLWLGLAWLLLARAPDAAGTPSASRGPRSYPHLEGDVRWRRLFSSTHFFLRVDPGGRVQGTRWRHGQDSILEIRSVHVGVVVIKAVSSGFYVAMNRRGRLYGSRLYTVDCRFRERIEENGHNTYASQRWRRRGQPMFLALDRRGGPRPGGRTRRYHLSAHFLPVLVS
dFosB act = enhances mouse delta FosB homodimer DNA binding; P13346; purified delta FosB, TAMRA-CDK5 oligo fluorescence polarization; percent of positive-control signal above neutral wells; activation, % at 25 µM; hit rate 0.99% among 340,000; AID 493131;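 active means mean activation above about 17%, with every replicate also reaching it, limit read from the data, passing the limit was not always enough; inconclusive means only one of the two conditions met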
Target sequence (P13346 whole entry, looked up): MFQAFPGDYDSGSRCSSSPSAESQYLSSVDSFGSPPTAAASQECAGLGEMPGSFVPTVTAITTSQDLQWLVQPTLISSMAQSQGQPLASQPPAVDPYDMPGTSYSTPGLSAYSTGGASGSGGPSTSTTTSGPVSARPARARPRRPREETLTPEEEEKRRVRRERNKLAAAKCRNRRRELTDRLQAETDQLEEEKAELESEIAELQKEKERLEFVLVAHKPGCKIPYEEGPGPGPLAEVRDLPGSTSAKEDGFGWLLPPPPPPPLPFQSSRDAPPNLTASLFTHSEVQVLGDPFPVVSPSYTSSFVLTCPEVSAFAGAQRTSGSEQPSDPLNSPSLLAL
CFTR F508del cor = correctors of CFTR F508del function in bronchial epithelial cells; CFBE cells, YFP halide quenching; stimulated with forskolin plus potentiator P3; % fluorescence drop versus neutral controls; activity (quench increase), % at 7.58 µM; hit rate 0.36% among 350,000; AID 720511;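 active means mean added fluorescence quench of at least 8% versus neutral control, with both replicates also reaching 8%; inconclusive means only one of the mean or replicate conditions met; inactive means mean below 8% and not both replicates reaching 8%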;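 further: cells transiently co-express mutant CFTR-F508del with the halide-sensitive YFP; corrector assay measuring rescue of mutant channel to the surface after 24 h compound exposure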
S100A4 MyoIIA = blocks human S100A4 binding to myosin IIA peptide; P26447; hit rate 0.14% among 360,000; AID 652163; inhibition, % at 10.7 µM; S100A4/TAMRA-MyoIIA peptide fluorescence polarization;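 active means mean inhibition of at least 70% across replicates, with every replicate also reaching that level; inconclusive means mean inhibition reaches 70% but some replicates fall short; inactive means mean inhibition below 70%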
Target sequence (P26447 whole entry, looked up): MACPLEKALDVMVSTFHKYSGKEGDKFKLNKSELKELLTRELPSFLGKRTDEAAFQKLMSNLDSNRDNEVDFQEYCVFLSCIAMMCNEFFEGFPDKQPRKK
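incubation = readout 5 min after mixing, signal stable up to 60 min | system = S100A4 monomer protein | buffer or medium = HEPES pH 7.2 with CaCl2, KCl, NaCl, DTT, Triton | benchmarks = neutral control DMSO, positive control TFP | also added = fluorescent myosin IIA peptide, 5 nM | compound dosing = one concentration per compound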
Large screens that a line does not name were inactive; ! = not active in a repeat.

S=C(NCC1CCCO1)NC1CCCCC1 (configuration not stated)	FGF22 binding 43
Cc1cc2oc(C(=O)Nc3ccc(S(=O)(=O)Nc4ncccn4)cc3)c(C)c2cc1Cl	none
COCC(=O)N1[C@@H](C#N)[C@@H](c2ccccc2-c2ccccc2F)[C@@H]1CO	none (no result: dFosB act)
CC(=O)/C=C1/C(=O)Nc2ccccc21	FGF22 binding 44
CCCCn1c(N)c(N(CC(C)C)C(=O)C2CCN(S(=O)(=O)c3ccc(C)c(C)c3)CC2)c(=O)[nH]c1=O	dFosB act inconclusive
CCCNC(=O)N1C[C@H](O)COC[C@@H]2O[C@@H](CC(=O)N3CCOCC3)CC[C@H]21	none (no result: dFosB act)
O=CNc1cc(-c2ccc(C(=O)NC3CC3)cc2)cn2c(-c3ccccc3)cnc12	CFTR F508del cor 13.7 (no result: dFosB act)
CCCN(C)C[C@@H]1Oc2ncc(-c3ccccc3)cc2C(=O)N([C@@H](C)CO)C[C@@H]1C	none (no result: FGF22 binding, dFosB act, S100A4 MyoIIA)
O=C(NCc1ccccn1)c1ccc(N2CCCC2)c([N+](=O)[O-])c1	FGF22 binding 43
O=C(O)C1Nc2c(O)cc(Cl)c([N+](=O)[O-])c2C2C=CCC12 (configuration not stated)	FGF22 binding 2.7
N#C[C@@H]1[C@H](c2ccccc2C2=CCCCC2)[C@H](CO)N1C(=O)NC1CCCC1	S100A4 MyoIIA 130.8 (no result: dFosB act)
CCOC(=O)Cn1c(C)cc(COC)c(C#N)c1=O	FGF22 binding 43
CC(=O)c1ccc(N2CCN(S(=O)(=O)c3cccc4nsnc34)CC2)cc1	FGF22 binding 43
CNc1ccc(C2(O)C(=O)c3ccccc3C2=O)cc1	FGF22 binding 43
CCCCn1nc2cc(C(=O)NCc3cc(C(F)(F)F)cc(C(F)(F)F)c3)ccc2c1OCC	FGF22 binding 44.2
Cc1cc(C)cc(C(=O)NCC(=O)OCC(=O)N2c3ccccc3NC(=O)C2(C)C)c1	none
CN(C)CCCNC(=O)C[C@H]1C=C[C@H](NC(=O)c2ccccc2F)[C@@H](CO)O1	none (no result: dFosB act)
O=C(COC(=O)C1CCC(=O)N1)Nc1ccccc1Br (configuration not stated)	FGF22 binding 43
CNC[C@H]1OCCCC[C@@H](C)Oc2ccc(NC(=O)C3CCCCC3)cc2C(=O)N([C@@H](C)CO)C[C@H]1C	none (no result: dFosB act)
CCC(=O)N1C[C@@H]2[C@H](c3ccccc31)[C@@H](CO)N2C(=O)CC	S100A4 MyoIIA 73 (no result: dFosB act)
Cc1cc([N+](=O)[O-])ccc1NC(=O)C[n+]1ccc(N(C)C)cc1	FGF22 binding 43
Cc1ccc(NC(=O)CSc2nc3[nH]ncc3c(=O)[nH]2)cc1	FGF22 binding 44
Cc1ccccc1S(=O)(=O)N(C)C[C@@H]1OCc2cnnn2CCCC(=O)N([C@@H](C)CO)C[C@H]1C	S100A4 MyoIIA 111.8! (no result: dFosB act)
CN(C)C(=O)c1ccc(-c2ccccc2[C@H]2[C@H](C#N)N(C(=O)C3CCCC3)[C@H]2CO)cc1	none (no result: FGF22 binding, dFosB act)
O=C1CN(S(=O)(=O)Cc2ccccc2)C[C@@H]2[C@@H](c3ccc(C#CC4CC4)cc3)[C@@H](CO)N12	none (no result: FGF22 binding, dFosB act)
COc1ccc(-c2ccc(C(=O)O)c(=O)[nH]2)cc1	FGF22 binding 44
Cc1cccnc1NS(=O)(=O)c1ccccc1	FGF22 binding 44 (no result: dFosB act)
COc1cc(/C=N/N=C(N)N)ccc1OCc1ccccc1Cl	dFosB act 24
Cn1c(CN2CCN(C(=O)c3ccccc3Cl)CC2)nc2cc([N+](=O)[O-])ccc21	FGF22 binding 44
Cc1ccc(S(=O)(=O)N(C)C[C@@H]2OCCCC[C@@H](C)Oc3ccc(NS(=O)(=O)c4ccc(Cl)cc4)cc3C(=O)N([C@@H](C)CO)C[C@@H]2C)cc1	CFTR F508del cor 8.6 (no result: dFosB act)
Cc1ccc(NC(=O)CN2C(=O)NC3(CCCc4ccccc43)C2=O)cc1S(=O)(=O)N1CCOCC1 (configuration not stated)	FGF22 binding 44
CO[C@@H]1CN(C)C(=O)c2ccc(NC(=O)C3CCOCC3)cc2OC[C@@H](C)N(CC2CCCCC2)C[C@H]1C	none (no result: dFosB act)
CCCNC(=O)N1C[C@@H]2[C@H](c3ccccc31)[C@H](CO)N2Cc1ccc(OC)cc1	CFTR F508del cor 8.2 (no result: dFosB act)
Cc1noc(C)c1NC(=O)Nc1ccc2c(c1)C(=O)N([C@H](C)CO)C[C@@H](C)[C@@H](CN(C)Cc1ccc(Cl)c(Cl)c1)O2	none (no result: dFosB act)
CC1(C)Cc2ccccc2C(=NCC(=O)O)N1	FGF22 binding 43.1
C/C(=N\S(=O)(=O)c1ccc(C)cc1)NC(=S)Nc1ccccc1	FGF22 binding 43.7
CCC(CC)c1nnc(NC(=O)C2=NNC(=O)CC2)s1	FGF22 binding 43
CC(=Cc1ccccc1)C=C1SC(=S)N(CCCC(=O)Nc2ccc(C(=O)O)c(O)c2)C1=O	FGF22 binding 2.6 (no result: dFosB act)
COc1ccc(N2C(=O)CC(Nc3ccc(C(=O)O)cc3)C2=O)cc1OC (configuration not stated)	FGF22 binding 42.9
Cc1cccc(-c2ccc([C@H]3[C@H]4CN(S(=O)(=O)c5cccc(C)c5)CCCCN4[C@H]3CO)cc2)c1	FGF22 binding 18.5 (no result: dFosB act)
CC(=O)c1ccc(NC(=S)NN2C(C)CCCC2C)cc1 (configuration not stated)	FGF22 binding 43
O=C(N[C@H]1CC[C@@H](CCNS(=O)(=O)Cc2ccccc2)O[C@H]1CO)c1cnccn1	none (no result: dFosB act)
C[C@@H]1CN([C@H](C)CO)C(=O)Cc2cc(NC(=O)CCN3CCOCC3)ccc2O[C@H]1CN(C)C(=O)Nc1ccc2c(c1)OCO2	none (no result: dFosB act)
C[C@@H]1CN([C@@H](C)CO)C(=O)c2cc(NC(=O)NC3CCCCC3)ccc2O[C@H]1CN(C)Cc1ccc(C(=O)O)cc1	none (no result: dFosB act)
CCCCc1cn(C[C@H](Cc2ccccc2)NC(=O)N[C@H](CO)CCc2oc(C(C)=O)c(C(=O)OC)c2C(=O)OC)nn1	none (no result: dFosB act)
Cc1csc(SCC(=O)Nc2ccccc2[N+](=O)[O-])n1	FGF22 binding 44
CN(C)CCCNC(=O)C[C@H]1CC[C@H](NS(=O)(=O)c2ccc(F)cc2)[C@@H](CO)O1	none (no result: dFosB act)
CN(C)/C=C(/C(=O)c1ccc(Cl)c(Cl)c1)S(C)(=O)=O	FGF22 binding 43.6
C[C@H](CO)N1C[C@H](C)[C@@H](CN(C)C)Oc2cc(C#CC3CCCC3)ccc2S1(=O)=O	none (no result: dFosB act)
CCCCOC(=O)C1=C(C)N(C)C(=O)NC1c1cc2c(cc1Br)OCO2 (configuration not stated)	none (no result: dFosB act)
COCC(=O)N1C[C@@H]2[C@H](c3ccccc31)[C@H](CO)N2Cc1ccc(OC)cc1	CFTR F508del cor 10 (no result: dFosB act)
CN(C)c1ncc(S(=O)(=O)c2ccccc2)c(N)n1	FGF22 binding 44
C[C@@H]1CN([C@@H](C)CO)C(=O)c2cc(C#Cc3ccccn3)cnc2O[C@H]1CN(C)CC1CCCC1	none (no result: dFosB act)
C[C@@H]1CN([C@H](C)CO)C(=O)c2cccc(NC(=O)C3CC3)c2O[C@@H]1CN(C)Cc1ccncc1	none (no result: dFosB act)
COC(=O)CSC1=C(C#N)C(c2ccc(C)o2)CC(=O)N1 (configuration not stated)	CFTR F508del cor 9.7
C[C@H](CO)N1C[C@H](C)[C@@H](CN(C)Cc2ccc(C(F)(F)F)cc2)Oc2ccc(NS(=O)(=O)c3ccc(F)cc3)cc2C1=O	none (no result: dFosB act)
COc1cc(/C=C2\SC(=S)N(NS(=O)(=O)c3ccc(C)cc3)C2=O)ccc1O	none
